Reference: paper PMC8026699 (Cancer research, 2021)

Tests used:
[1] = tested on: BT474, MDA-MB-468, and WHIM12 tumors; assay: Heavy acetate stable isotope tracing in tumors; format: in vivo, mouse
How it was run: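 Tumor-bearing mice received 2% D3- or 13C2-acetate in drinking water for two days, plus a 2 g/kg IP heavy-acetate bolus 90 min before sacrifice. Tumors excised under anesthesia and flash-frozen. Extraction at 40 mg/mL in methanol/acetonitrile/water (5:3:2) by bead homogenization, cleared twice. Citrate labeling analysed by HILIC LC-MS.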

A7C11 cells = assay: 13C2-acetate labeling of palmitate in A7C11 cells; format: cell-based, mouse; details: A7C11, N10 and H1, 24 hr, 100 μM 13C2-acetate
How it was run: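 Cells labeled 24 h with 100 μM 13C2-acetate in SMEM under N10 (normoxia, 10% dialyzed FBS) or H1 (1% O2, 1% dialyzed FBS). Vehicle or test compound present; for BT474 in H1, a 10-fold dilution series. Lipids extracted with methanol/chloroform/PBS, saponified in 0.3 M KOH/90% methanol at 70°C for 1 h, then hexane-extracted. Palmitate labeling read by C18 reverse-phase LC-MS. n = 3, mean ± S.D.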

A7C11 tumors = assay: A7C11 tumor growth in mice; format: in vivo, mouse; details: A7C11 (ACSS2 low) tumors
How it was run: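 Parental or CRISPR-Cas9 sgAcss2 cells (lentiviral, blasticidin-selected pools) implanted subcutaneously into 5–6-week-old female NSG mice in PBS:Matrigel: A7C11 at 5×10^5, Brpkp110 at 5×10^5. Calipers read tumors three times weekly. Volume = (L × W²)/2, L being the longer measurement; not blinded.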

recombinant human ACSS1 = biological target: T1, recombinant human ACSS1 (Homo sapiens, UniProt Q9NUB1); assay: TranScreener AMP biochemical assay of ACSS1 activity; details: regardless of the substrate (acetate or propionate)
T1 sequence (Q9NUB1 38-689): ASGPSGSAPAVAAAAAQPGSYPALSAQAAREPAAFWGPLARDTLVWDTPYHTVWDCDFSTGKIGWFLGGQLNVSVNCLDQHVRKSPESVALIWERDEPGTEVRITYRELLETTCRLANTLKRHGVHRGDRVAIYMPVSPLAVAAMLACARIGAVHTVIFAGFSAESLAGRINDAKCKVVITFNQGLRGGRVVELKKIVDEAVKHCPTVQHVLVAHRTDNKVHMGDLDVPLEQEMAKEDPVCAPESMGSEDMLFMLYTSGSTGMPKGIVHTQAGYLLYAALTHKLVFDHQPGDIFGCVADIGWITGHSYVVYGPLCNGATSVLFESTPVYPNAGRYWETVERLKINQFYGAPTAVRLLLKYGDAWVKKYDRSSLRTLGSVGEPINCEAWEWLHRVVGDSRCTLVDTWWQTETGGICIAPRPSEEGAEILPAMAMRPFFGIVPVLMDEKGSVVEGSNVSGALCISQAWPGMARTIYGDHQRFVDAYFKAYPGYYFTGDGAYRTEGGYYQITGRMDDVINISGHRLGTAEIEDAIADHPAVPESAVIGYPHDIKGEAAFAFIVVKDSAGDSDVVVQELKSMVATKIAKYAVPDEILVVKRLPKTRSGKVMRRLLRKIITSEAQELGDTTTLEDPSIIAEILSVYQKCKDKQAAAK
How it was run: (§1)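 Test compound was serially diluted in DMSO and added to ACSS1 (2 nM) or ACSS3 (25 nM). Acetate reaction: HEPES pH 7.4 buffer with 140 mM NaCl; final 5 mM acetate, 50 μM ATP, 5 μM CoA. Propionate reaction: HEPES/KCl/CHAPS buffer; final 5 mM propionate, 10 μM ATP, 100 μM CoA. Incubation 120 min, then AMP detected by terbium-antibody/tracer TR-FRET after 30 min. Percent inhibition was set against no-enzyme and DMSO controls.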

MDA-MB-468 tumors = assay: MDA-MB-468 tumor xenograft growth; format: in vivo, mouse; details: MDA-MB-468 (ACSS2 high), 100 mpk daily PO
How it was run: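 Female NSG mice, 5–6 weeks old, received subcutaneous PBS:Matrigel grafts: BT474 at 1×10^6 (with a 60-day 17β-estradiol pellet at the neck), MDA-MB-468 at 5×10^6, or WHIM12 PDX cells at 2×10^6. Once tumors established, mice were randomized to daily IP or oral gavage. Arms: vehicle (10% DMSO, 20% solutol, 70% water with 0.5% Tween20) or 100 mg/kg test compound. Calipers thrice weekly; volume (L × W²)/2.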

recombinant human ACSS3 = biological target: T2, recombinant human ACSS3 (Homo sapiens, UniProt Q9H6R3); assay: TranScreener AMP biochemical assay of ACSS3 activity; details: regardless of the substrate (acetate or propionate)
T2 sequence (Q9H6R3 30-686): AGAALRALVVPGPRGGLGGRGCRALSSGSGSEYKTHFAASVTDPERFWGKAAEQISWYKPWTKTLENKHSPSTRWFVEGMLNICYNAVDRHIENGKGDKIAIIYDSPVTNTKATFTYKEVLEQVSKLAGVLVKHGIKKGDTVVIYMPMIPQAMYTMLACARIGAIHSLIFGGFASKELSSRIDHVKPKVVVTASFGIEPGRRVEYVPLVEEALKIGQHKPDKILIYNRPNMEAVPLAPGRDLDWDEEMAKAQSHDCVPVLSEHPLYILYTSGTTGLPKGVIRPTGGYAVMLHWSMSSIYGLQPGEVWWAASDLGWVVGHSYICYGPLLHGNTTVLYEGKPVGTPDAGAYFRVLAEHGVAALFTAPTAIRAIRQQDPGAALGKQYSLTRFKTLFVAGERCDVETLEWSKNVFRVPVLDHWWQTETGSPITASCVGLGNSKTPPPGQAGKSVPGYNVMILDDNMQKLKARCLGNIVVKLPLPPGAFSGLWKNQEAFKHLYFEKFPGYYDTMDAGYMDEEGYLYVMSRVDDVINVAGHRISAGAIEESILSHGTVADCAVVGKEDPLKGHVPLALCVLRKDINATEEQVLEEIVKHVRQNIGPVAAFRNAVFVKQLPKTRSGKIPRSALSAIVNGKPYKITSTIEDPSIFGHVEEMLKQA
How it was run: as §1

[2] = Body weight in tumor xenograft studies; format: in vivo, mouse; details: 100 mg/kg daily IP or oral gavage vs vehicle
How it was run: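 Female NSG mice, 5–6 weeks old, carried subcutaneous tumours in PBS:Matrigel (BT474 with a 17β-estradiol pellet; MDA-MB-468, WHIM12, A7C11, Brpkp110) or BT474 mammary fat-pad orthografts. After tumour establishment, mice were randomized and dosed daily by IP injection or oral gavage. Groups received vehicle (10% DMSO, 20% solutol, 70% water containing 0.5% Tween20) or test compound at 100 mg/kg.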

CCn1c(C(O)(c2ccccc2)c2ccccc2)nc2ccc(C(=O)NC[C@@H](C)O)cc21 [VY-3-135, (R)-1-ethyl-2-(hydroxydiphenylmethyl)-N-(2-hydroxypropyl)-1H-benzo[d]imidazole-6-carboxamide]
D3-acetate labeling of citrate in MDA-MB-468 tumors ([1]; MDA-MB-468 tumors): increase in D3-acetate labeling of citrate | D3-acetate or 13C2-acetate labeling of citrate in tumors ([1]; readout of ACSS1): did not observe any inhibitory effect | acetate dependent labeling of palmitate by 13C2-acetate (A7C11 cells): efficiently blocked | tumor growth (A7C11 tumors): but not WHIM12 and A7C11 tumors | inhibitory activity towards ACSS1 (recombinant human ACSS1): neither VY-3-249 nor VY-3-135 displayed any inhibitory activity | tumor growth (MDA-MB-468 tumors): repressed | inhibitory activity towards ACSS3 (recombinant human ACSS3): neither VY-3-249 nor VY-3-135 displayed any inhibitory activity | body weight [2]: No significant differences in body weight
